Active and inactive are the calls of the source. No cut-off for these calls is given here.
Columns and labels:
[1] = test system: DNA; experiment: Binding affinity to calf thymus DNA in aqueous solution at pH 7.0 by thermal denaturation; type: nucleic-acid assay; settings: Bos taurus
In short: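 ct-DNA in sodium cacodylate buffer, pH 7.0, I = 0.05 mol dm^-3, concentration taken as phosphate. Compound added at r[compd]/[ct-DNA] = 0.3. Melting followed by absorbance at 260 nm, with ligand absorbance subtracted and curves normalized. Tm taken as the transition midpoint (first derivative or tangent method). ΔTm = Tm(complex) − Tm(free DNA), averaged over at least two runs.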

[2] = test system: HEp-2; experiment: Antiproliferative activity against human Hep2 cells after 72 hrs by MTT test; type: functional, cell-based; settings: HEp-2, 72 h
In short: (§1)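 Cells grown as monolayers in DMEM with 10% FBS, 2 mM L-glutamine, penicillin and streptomycin at 37 °C, 5% CO2. Seeded on day 0 at 1 · 10⁴/mL (HeLa, Hep-2, MiaPaCa-2, SW620), 2 · 10⁴/mL (MCF-7) or 3 · 10⁴/mL (WI 38). Five dilutions (10^-8 to 5 · 10^-6 mol/l), 72 h, MTT read-out. Quadruplicate, three experiments. IC50 by linear regression of percentage growth.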

[3] = test system: HeLa; experiment: Antiproliferative activity against human HeLa cells after 72 hrs by MTT test; type: functional, cell-based; in short: as §1
[4] = test system: MIA PaCa-2; experiment: Antiproliferative activity against human MiaPaCa2 cells after 72 hrs by MTT test; type: functional, cell-based; settings: MIA PaCa-2, 72 h; in short: as §1
[5] = test system: SW-620; experiment: Antiproliferative activity against human SW620 cells after 72 hrs by MTT test; type: functional, cell-based; settings: SW-620, 72 h; in short: as §1
[6] = test system: MCF7; experiment: Antiproliferative activity against human MCF7 cells after 72 hrs by MTT test; type: functional, cell-based; settings: MCF7, 72 h; in short: as §1
[7] = test system: WI-38; experiment: Antiproliferative activity against human WI38 cells after 72 hrs by MTT test; type: functional, cell-based; settings: WI-38, 72 h; in short: as §1

Structure (SMILES)	Activity [1]	IC50 [3] [nM]	IC50 [4] [nM]	IC50 [5] [nM]	IC50 [6] [nM]	IC50 [2] [nM]	IC50 [7] [nM]
COc1cccc(/C=N/NC(=S)Nc2ccccc2)c1O		1700	2500	1600	3000	1600	1400
NC(=S)N/N=C/c1ccccc1O	inactive	≥ 5000	> 5000	> 5000	≥ 5000	≥ 5000	≥ 5000
CCN(CC)c1ccc(/C=N/NC(N)=S)c(O)c1		2000	> 5000	3000	400	900	200

Now those with a lower IC50 [3], led by results:

Activity [1]	IC50 [3] [nM]	IC50 [4] [nM]	IC50 [5] [nM]	IC50 [6] [nM]	Structure (SMILES)	IC50 [2] [nM]	IC50 [7] [nM]
inactive	1500	2400	2000	4000	Oc1ccccc1/C=N/NC(=S)Nc1ccccc1	2400	1300
inactive	700	200	600	1200	CCN(CC)c1ccc(/C=N/NC(=S)Nc2ccccc2)c(O)c1	300	300
	200	> 5000	4700	> 5000	NC(=S)N/N=C/c1c(O)ccc2ccccc12	200	≥ 5000
